Data set [1] in a line: Inhibition of mouse Norovirus RNA-dependent RNA polymerase assessed as decrease in GTP incorporation incubated for 10 mins by scintillation counting method.
The nature of data set [2]: Inhibition of human Norovirus RNA-dependent RNA polymerase assessed as decrease in GTP incorporation incubated for 10 mins by scintillation counting method.
Data set [3] in a line: Inhibition of recombinant Norovirus GII.4 C-terminal His6-tagged RNA-dependent RNA polymerase in Escherichia coli assessed as decrease in GTP incorporation incubated for 10 mins by scintillation counting method.
Data set [4] can be described thus: Antiviral activity against murine Norovirus GV.1 infected in mouse RAW264.7 cells assessed as reduction in plaque formation incubated for 48 hrs by qRT-PCR analysis. In kind it is functional, cell-based. The note with it: GV.1, RAW264.7, 48 h.
Data set [5] is described as follows: Antiviral activity against murine Norovirus infected in mouse RAW264.7 cells assessed as reduction in virus-induced cytopathic effect incubated for 72 hrs by MTS assay. In kind it is functional, cell-based. As to conditions: RAW264.7, 72 h. The essentials: (§1)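 RAW 264.7 cells (1 × 10⁴/well) infected with MNV-1.CW1 at MOI 0.001 alongside a compound dilution series (0.023–50 or 100 µg/mL; 8 concentrations). Incubated 3 days until CPE was complete in untreated infected wells. MTS/PMS added, OD read at 498 nm after 2 h. %CPE reduction taken against uninfected and infected untreated controls; EC₅₀ is 50% protection from CPE.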

Data set [6] in a line: Cytotoxicity against mouse RAW264.7 cells assessed as reduction in cell viability incubated for 3 days by MTS assay. It is filed as cell-based. The note with it: time 3 day. Put shortly:
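Uninfected RAW 264.7 cells were exposed for 3 days to the same compound concentrations used in the MNV assay, then MTS read-out. Viability was expressed as % of untreated cells, and CC₅₀ is the concentration that reduced viable cells by 50%.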

Data set [7] is described as follows: Selectivity index, ratio of CC50 for mouse RAW264.7 cells to EC50 for antiviral activity against murine Norovirus infected in mouse RAW264.7 cells. It is filed as toxicity, cell-based. The note with it: read-out: Ratio CC50/EC50. Put shortly: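 Ratio of CC₅₀ (MTS, uninfected RAW 264.7, 3 days) to EC₅₀ (MNV CPE-reduction MTS assay in RAW 264.7, 3 days), calculated as CC₅₀/EC₅₀.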

In data set [8] the test system is Norovirus. Description: Antiviral activity against human Norovirus. It is filed as functional.
Data set [9] concerns Norovirus. Description: Antiviral activity against human Norovirus GI.1 infected in human HGT-1 cells assessed as reduction in virus replication incubated for 72 hrs by qRT-PCR analysis. The note with it: GI.1, HGT-1, 72 h. In kind it is functional, cell-based. Put shortly:
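HGT-1 cells stably carrying the GI.1 HuNoV replicon were seeded at 5,000/well in complete DMEM without G418. Serial compound dilutions were added after 24 h, followed by 72 h incubation and a PBS wash. Intracellular replicon RNA was quantified by qRT-PCR, normalised to β-actin by the Pfaffl method with per-run efficiencies. EC₅₀ is 50% reduction of relative replicon RNA.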

The test system of data set [10] is Norovirus. The experiment in a line: Antiviral activity against human Norovirus infected in BJAB cells assessed as reduction in viral replication incubated for 3 days by qRT-PCR analysi. In kind it is functional, cell-based. As to conditions: 72 h.
A short description of data set [11]: Antiviral activity against murine Norovirus infected in mouse RAW264.7 cells assessed as reduction in virus-induced cytopathic effect incubated for 3 days by MTS assay. In kind it is functional, cell-based. The note with it: RAW264.7, 72 h. The essentials: as §1

Molecules are shown by their SMILES.

On to `O=C(Nc1cccc(C(=O)Nc2ccc(S(=O)(=O)O)c3cc(S(=O)(=O)O)cc(S(=O)(=O)O)c23)c1)Nc1cccc(C(=O)Nc2ccc(S(=O)(=O)O)c3cc(S(=O)(=O)O)cc(S(=O)(=O)O)c23)c1`, for which the IC50 in data set [1] amounted to 200 nM; in [2] it was 71 nM.

In the case of `O=C(O)c1[nH]nnc1-c1ccccc1`, in [3], the IC50 worked out at 9200 nM. In addition, the half-maximal effective concentration (EC50) in data set [4] is 34500 nM.

In the case of `C[C@@]1(O)[C@H](O)[C@@H](CO)O[C@H]1c1ccc2c(N)ncnn12`, in data set [5], the EC50 worked out at 11100 nM. Besides, in data set [6], the CC50 at 72 h was determined as 23700 nM. In addition, the selectivity ratio in [7] was found to be 2.

`C[C@@]1(F)[C@H](O)[C@@H](CO)O[C@H]1n1ccc(N)nc1=O`: the EC50 in data set [8] was found to be 3200 nM.

As to `C[C@@]1(O)[C@H](O)[C@@H](CO)O[C@H]1c1cc(Cl)c2c(N)ncnn12`, the EC50 in data set [5] was more than 4000 nM. Also, the CC50 at 72 h in data set [6] is 4780 nM.

Turning to `Cc1nc(-c2ccccc2)sc1C(=O)Nc1sc2c(c1C#N)CCC2`, the half-maximal inhibitory concentration (IC50) in data set [3] stood at 5000 nM. Moreover, the EC50 in data set [4] came to 4800 nM.

As for `Nc1ncnn2c([C@@H]3O[C@H](CO)[C@@H](O)[C@H]3O)ccc12`, the concentration for a half-maximal effect (EC50) in [5] amounted to 7 nM; in data set [9], 15 nM. Moreover, in data set [6], the CC50 at 72 h came to 140 nM. In addition, the selectivity ratio in data set [7] stood at 20.

As to `C[C@@]1(O)[C@H](O)[C@@H](CO)O[C@H]1n1ccc(N)nc1=O`, the EC50 in [10] was determined as 300 nM; in [8], 8200 nM; in data set [11] it was 2000 nM.

In the case of `Nc1ncnn2c([C@@H]3O[C@H](CO)[C@@H](O)[C@H]3O)cc(Br)c12`, the values for the EC50 in data set [5] and in [9] were 24 nM and more than 10000 nM, respectively. The CC50 at 72 h in [6] amounted to 450 nM. For the same compound, the selectivity ratio in [7] is 19.

As to `Nc1ncnn2c([C@H]3O[C@@H](CO)[C@H](O)[C@@H]3O)cc(Cl)c12`, the EC50 in data set [5] is more than 100000 nM. Moreover, the CC50 at 72 h in [6] was more than 100000 nM.

For `Nc1ncnn2c([C@H]3O[C@@H](CO)[C@H](O)[C@@H]3O)ccc12`, in data set [5], the EC50 was more than 100000 nM. In addition, the CC50 at 72 h in data set [6] was more than 100000 nM.

Turning to `Nc1ncnn2c([C@@H]3O[C@H](CO)[C@@H](O)[C@H]3O)cc(Cl)c12`, the EC50 in [5] was 7 nM; in data set [9] it was more than 10000 nM. The CC50 at 72 h in [6] was more than 10 nM. For the same compound, in data set [7], the selectivity ratio is more than 1.

Consider `C[C@H](NP(=O)(N[C@@H](C)C(=O)OCc1ccccc1)OC[C@H]1O[C@@H](c2cc(Cl)c3c(N)ncnn23)[C@H](O)[C@@H]1O)C(=O)OCc1ccccc1`, for which the EC50 in [5] is more than 10000 nM. In addition, the CC50 at 72 h in [6] was more than 10000 nM.

In the case of `Nc1ncnn2c([C@@H]3O[C@H](CO)[C@@H](O)[C@H]3O)cc(I)c12`, the EC50 in data set [5] was 35 nM; in data set [9], more than 10000 nM. In data set [6], the CC50 at 72 h was determined as 780 nM. For the same compound, the selectivity ratio in data set [7] was determined as 22.

Regarding `Nc1ncnc2c1c(Cl)cn2[C@@H]1O[C@H](CO)[C@@H](O)[C@H]1O`, the EC50 in [5] was more than 2000 nM. The CC50 at 72 h in data set [6] was found to be 2530 nM.

On to `NC(=O)c1ncn([C@@H]2O[C@H](CO)[C@@H](O)[C@H]2O)n1` [RIBAVIRIN], for which, in data set [8], the EC50 amounted to 43000 nM.

With `Cc1ccc(C(=O)Nc2ccc(S(=O)(=O)O)c3cc(S(=O)(=O)O)cc(S(=O)(=O)O)c23)cc1NC(=O)c1cccc(NC(=O)Nc2cccc(C(=O)Nc3cc(C(=O)Nc4ccc(S(=O)(=O)O)c5cc(S(=O)(=O)O)cc(S(=O)(=O)O)c45)ccc3C)c2)c1` [SURAMIN], the IC50 in data set [1] was determined as 70 nM; in data set [2] it was 25 nM.

The values are drawn from ChEMBL document CHEMBL4680252, “Anti-norovirus activity of C7-modified 4-amino-pyrrolo[2,1-f][1,2,4]triazine C-nucleosides” (Eur J Med Chem, 2020).
